Results as given in ChEMBL document CHEMBL4706681, “New 2-Pyrazoline and Hydrazone Derivatives as Potent and Selective Monoamine Oxidase A Inhibitors” (J Med Chem, 2021).
Activity calls are given as the source filed them. The calls are words filed in the database; no cut-off is given here.

Key:
[1] = target: T1, Amine oxidase [flavin-containing] A (Homo sapiens, UniProt P21397); assay: Inhibition of recombinant human MAO-A expressed in baculovirus infected BTI insect cells using p-tyramine as substrate incubated for 30 mins by Amplex red reagent based fluorescence analysis
T1 sequence (P21397 whole entry): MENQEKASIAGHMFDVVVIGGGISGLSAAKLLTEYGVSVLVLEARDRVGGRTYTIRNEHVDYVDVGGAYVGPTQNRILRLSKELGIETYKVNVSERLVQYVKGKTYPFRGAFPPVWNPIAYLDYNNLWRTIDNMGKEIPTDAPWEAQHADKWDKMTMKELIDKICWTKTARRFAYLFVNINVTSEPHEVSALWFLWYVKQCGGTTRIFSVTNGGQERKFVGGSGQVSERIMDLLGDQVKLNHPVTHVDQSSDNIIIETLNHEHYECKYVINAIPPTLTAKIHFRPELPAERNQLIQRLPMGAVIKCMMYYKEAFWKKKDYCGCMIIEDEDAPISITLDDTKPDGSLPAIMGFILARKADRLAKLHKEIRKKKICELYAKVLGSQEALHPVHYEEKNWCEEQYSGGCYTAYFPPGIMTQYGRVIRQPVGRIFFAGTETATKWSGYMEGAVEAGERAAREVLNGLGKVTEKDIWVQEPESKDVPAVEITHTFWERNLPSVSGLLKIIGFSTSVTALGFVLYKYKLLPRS

[2] = target: T2, Amine oxidase [flavin-containing] B (Homo sapiens, UniProt P27338); assay: Inhibition of recombinant human MAO-B expressed in baculovirus infected BTI insect cells using p-tyramine as substrate incubated for 30 mins by Amplex red reagent based fluorescence analysis; type: cell-based
T2 sequence (P27338 whole entry): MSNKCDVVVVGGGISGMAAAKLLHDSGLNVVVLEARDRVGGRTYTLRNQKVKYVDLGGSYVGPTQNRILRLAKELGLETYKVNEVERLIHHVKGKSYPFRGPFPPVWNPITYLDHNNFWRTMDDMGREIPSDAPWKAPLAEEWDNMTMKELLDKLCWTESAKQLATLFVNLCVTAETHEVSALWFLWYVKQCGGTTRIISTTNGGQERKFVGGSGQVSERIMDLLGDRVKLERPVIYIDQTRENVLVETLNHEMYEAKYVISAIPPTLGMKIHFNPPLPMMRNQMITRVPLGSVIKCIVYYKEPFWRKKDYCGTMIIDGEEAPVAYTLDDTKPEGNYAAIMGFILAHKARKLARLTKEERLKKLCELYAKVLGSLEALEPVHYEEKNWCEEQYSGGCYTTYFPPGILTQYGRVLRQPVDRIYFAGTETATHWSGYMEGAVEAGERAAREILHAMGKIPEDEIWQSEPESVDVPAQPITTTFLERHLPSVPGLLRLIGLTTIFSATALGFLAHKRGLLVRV

[3] = Permeability of compound in PBS/EtOH buffer (70:30) at 25 ug/ml incubated for 16 hrs by UV plate reader based PAMPA-BBB
Mus musculus [4] = assay: Antidepressant-like activity in CD1 mouse assessed as reduction in immobility time at 30 mg/kg, po administered via gavage for 7 days and measured 1 h post last dose by Porsolt-forced swim test; type: functional, organism-based; conditions: time 7.0 day
In short: (§1)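 Male albino CD-1 mice (20–25 g), 12 h light/dark, food and water ad libitum. Dosed by oral gavage once daily for 7 days in 200 μL 0.5% CMC; vehicle-only controls. […] Forced swim test run 1 h after the last dose. Immobility scored every 60 s over 6 min; n = 8–12.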

[5] = Ex vivo inhibition of MAOA in CD1 mouse brain homogenates assessed as 5-HT levels at 30 mg/kg, po administered as single acute dose via gavage and measured after 1 hr by ELISA kit method (reference value: 0.80 +/- 0.006 ug/g); type: functional
[6] = Ex vivo inhibition of MAOA in CD1 mouse brain homogenates assessed as 5-HT levels at 30 mg/kg, po administered as subchronic dose via gavage for 7 days and measured 1 hr post last dose by ELISA kit method (reference value: 0.78 +/- 0.01 ug/g); type: functional; conditions: time 7 day
[7] = Effect on locomotor activity in CD1 mouse assessed as total distance traveled at 30 mg/kg, po administered via gavage for 7 days by open field test; type: ADME, organism-based; conditions: in vivo, 168 h, time 7 day
In short: (§2)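 Each mouse placed in the centre of a 50 × 50 × 30 cm black box and video-tracked; total distance travelled over 5 min; n = 8–10.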

Mus musculus [8] = assay: Antidepressant-like activity in CD1 mouse assessed as maximum efficacy at 20 mg/kg, po administered as subchronic dose gavage for 7 days and measured 1 h post last dose by Porsolt-forced swim test; type: functional, organism-based; conditions: time 7.0 day; in short: as §1
Mus musculus [9] = assay: Antidepressant-like activity in CD1 mouse assessed as reduction in immobility time at 20 mg/kg, po administered via gavage as single dose measured after 1 hr by Porsolt-forced swim test; type: functional, organism-based
Mus musculus [10] = assay: Antidepressant-like activity in CD1 mouse assessed as reduction in immobility time at 20 mg/kg, po via gavage administered as […] dose for 7 days and measured 1 h post last dose by Porsolt-forced swim test; type: functional, organism-based; conditions: time 7.0 day
[11] = Ex vivo inhibition of MAOA in CD1 mouse brain homogenates assessed as MAOA level at 20 mg/kg, po administered administered as single acute dose via gavage and measured after 1 hr by monoamine oxidase assay (reference value: 0.40 +/- 0.012 nmol/min/mg); type: functional
[12] = Ex vivo inhibition of MAOA in CD1 mouse brain homogenates assessed as dopamine levels at 20 mg/kg, po administered as single acute dose via gavage and measured after 1 hr by ELISA kit method (reference value: 7.08 +/- 0.58 ug/g); type: functional
[13] = Ex vivo inhibition of MAOA in CD1 mouse brain homogenates assessed as inhibition of 5-HT deamination by measuring 5-HIAA metabolite levels at 20 mg/kg, po administered as single acute dose via gavage and measured after 1 hr by HPLC analysis (reference value: 0.28 +/- 0.011 ug/g); type: functional
[14] = Ex vivo inhibition of MAOA in CD1 mouse brain homogenates assessed as MAOA level at 20 mg/kg, po administered as subchronic dose via gavage for 7 days and measured 1 hr post last dose by monoamine oxidase assay (reference value: 0.40 +/- 0.005 nmol/min/mg); type: functional; conditions: time 7 day
[15] = Ex vivo inhibition of MAOA in CD1 mouse brain homogenates assessed as inhibition of 5-HT deamination by measuring 5-HIAA metabolite levels at 20 mg/kg, po administered as subchronic dose via gavage for 7 days and measured 1 hr post last dose by HPLC analysis (reference value: 0.18 +/- 0.01 ug/g); type: functional; conditions: time 7 day
[16] = Effect on locomotor activity in CD1 mouse assessed as total distance traveled at 20 mg/kg, po administered via gavage for 7 days by open field test; type: ADME, organism-based; conditions: in vivo, 168 h, time 7 day; in short: as §2
Mus musculus [17] = assay: Antidepressant-like activity in CD1 mouse assessed as reduction in immobility time at 10 mg/kg, po administered as subchronic dose via gavage for 7 days and measured 1 h post last dose by Porsolt-forced swim test; type: functional, organism-based; conditions: time 7.0 day; in short: as §1
Mus musculus [18] = assay: Antidepressant-like activity in po dosed CD1 mouse assessed as maximum efficacy administered as subchronic dose gavage for 7 days and measured 1 h post last dose by Porsolt-forced swim test; type: functional; conditions: time 7 day; in short: as §1

Ki [1]	Ki [2]	Papp at 16 h, 25 ug/ml [3]	Structure (SMILES)	Activity (Mus musculus [4])	Activity [5]	Activity [6]	Activity [7]	Activity (Mus musculus [8])	Activity (Mus musculus [9])	Activity (Mus musculus [10])	Activity [11]	Activity [12]	Activity [13]	Activity [14]	Activity [15]	Activity [16]	Activity (Mus musculus [17])	Emax (Mus musculus [18])
0.009 µM	655 µM	8.05 ×10⁻⁶ cm/s	COc1ccc(C2=NN(C(=O)Cn3c(=O)oc4ccc(C)cc43)C(c3cccc(OC)c3OC)C2)cc1 (stereo not drawn)	Active	1.1 µg/g	1.15 µg/g	Non-Toxic	inactive										
			O=C(NCCN1CCOCC1)c1ccc(Cl)cc1 [MOCLOBEMIDE]						Active	Active	0.35 nmol/min/mg	7.1 µg/g	0.32 µg/g	0.33 nmol/min/mg	0.23 µg/g	Non-Toxic	Active	20 mg/kg
